Key:
[1] = (§1) Ionotropic effect in guinea pig ventricle papillary muscles assessed as lengthening of 10% repolarized cardiac action potential duration time at 10^-6 M by microelectrode technique relative to untreated control (reference value: 37 to 47 APD10 ms); assay type: functional, Cavia porcellus, Papillary muscle
[2] = as §1, with “90%” for “10%”, “10^-7” for “10^-6”, “209” for “37”, “222 APD50” for “47 APD10”, “ms) in presence of 2 x 10^-5 M KATP channel blocker glibenclamide” for “ms)”; assay type: functional, Cavia porcellus
[3] = (§2) Ionotropic effect in guinea pig ventricle papillary muscles assessed as lengthening of 90% repolarized cardiac action potential duration time at 10^-5 M by microelectrode technique relative to untreated control (reference value: 132 to 176 APD50 ms); assay type: functional, Cavia porcellus, Papillary muscle
[4] = (§3) Ionotropic effect in guinea pig ventricle papillary muscles assessed as lengthening of 25% repolarized cardiac action potential duration time at 10^-5 M by microelectrode technique relative to untreated control (reference value: 84 to 104 APD25 ms); assay type: functional, Cavia porcellus, Papillary muscle
[5] = (§4) Ionotropic effect in guinea pig ventricle papillary muscles assessed as lengthening of 50% repolarized cardiac action potential duration time at 10^-6 M by microelectrode technique relative to untreated control (reference value: 132 to 176 APD50 ms); assay type: functional, Cavia porcellus, Papillary muscle
[6] = Ionotropic effect in guinea pig right ventricle papillary muscles assessed as contraction force at 10^-6 M by force transduction assay relative to untreated control (reference value: 100%); assay type: functional, Cavia porcellus, Papillary muscle
[7] = as §1, with “10^-5” for “10^-6”, “52” for “37”, “54” for “47”, “ms) in presence of 2 x 10^-5 M KATP channel blocker glibenclamide” for “ms)”; assay type: functional, Cavia porcellus
[8] = (§5) Ionotropic effect in guinea pig ventricle papillary muscles assessed as lengthening of 50% repolarized cardiac action potential duration time at 10^-5 M by microelectrode technique relative to untreated control (reference value: 132 to 176 APD50 ms); assay type: functional, Cavia porcellus, Papillary muscle
[9] = as §5, with “10^-4” for “10^-5”, “180” for “132”, “192” for “176”, “ms) in presence of 2 x 10^-5 M KATP channel blocker glibenclamide” for “ms)”; assay type: functional, Cavia porcellus
[10] = Ionotropic effect in guinea pig right ventricle papillary muscles assessed as contraction force at 10^-4 M by force transduction assay relative to untreated control (reference value: 100%); assay type: functional, Cavia porcellus, Papillary muscle
[11] = as §4, with “180” for “132”, “192” for “176”, “ms) in presence of 2 x 10^-5 M KATP channel blocker glibenclamide” for “ms)”; assay type: functional, Cavia porcellus
[12] = as §4, with “10^-5” for “10^-6”, “180” for “132”, “192” for “176”, “ms) in presence of 3.1 x 10^-6 M inward rectifier current blocker BaCl2” for “ms)”; assay type: functional, Cavia porcellus
[13] = as §2, with “209” for “132”, “222” for “176”, “ms) in presence of 3.1 x 10^-6 M inward rectifier current blocker BaCl2” for “ms)”; assay type: functional, Cavia porcellus
[14] = as §3, with “10^-4” for “10^-5”, “120” for “84”, “131” for “104”, “ms) in presence of 1 x 10^-6 M IKr channel blocker Sotalol” for “ms)”; assay type: functional, Cavia porcellus
[15] = as §1, with “10^-7” for “10^-6”, “52” for “37”, “54” for “47”, “ms) in presence of 3.1 x 10^-6 M inward rectifier current blocker BaCl2” for “ms)”; assay type: functional, Cavia porcellus
[16] = Ionotropic effect in guinea pig ventricle papillary muscles assessed as lengthening of 25% repolarized cardiac action potential duration time at 10^-7 M by microelectrode technique relative to untreated control (reference value: 84 to 104 APD25 ms); assay type: functional, Cavia porcellus, Papillary muscle
[17] = as §4, with “10^-5” for “10^-6”, “180” for “132”, “192” for “176”, “ms) in presence of 1 x 10^-6 M IKr channel blocker Sotalol” for “ms)”; assay type: functional, Cavia porcellus
[18] = Vasodilatory activity in human vena saphena magna assessed as reduction in phenylephrine-induced smooth muscle contraction at 0.1 uM; assay type: functional; parameters: scale not given: the % may be the effect or the level left
In short: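 Saphenous vein rings came from 37 CABG patients. They were bathed in Tyrode's solution (mM: NaCl 137, KCl 5.4, CaCl2 1.8, MgCl2 0.9, Tris HCl 10, glucose 5; pH 7.4), equilibrated 45–60 min and washed every 15 min. Rings were precontracted with 10^-4 M phenylephrine, then given cumulative test agent at 10^-7 to 10^-4 M. Isometric relaxation was recorded, as means ± SE.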

[19] = as §1, with “52” for “37”, “54” for “47”, “ms) in presence of 1 x 10^-6 M IKr channel blocker Sotalol” for “ms)”; assay type: functional, Cavia porcellus
[20] = as §1, with “52” for “37”, “54” for “47”, “ms) in presence of 2 x 10^-5 M KATP channel blocker glibenclamide” for “ms)”; assay type: functional, Cavia porcellus
[21] = (§6) Ionotropic effect in guinea pig ventricle papillary muscles assessed as lengthening of 90% repolarized cardiac action potential duration time at 10^-6 M by microelectrode technique relative to untreated control (reference value: 132 to 176 APD50 ms); assay type: functional, Cavia porcellus, Papillary muscle
[22] = as §6, with “10^-4” for “10^-6”, “209” for “132”, “222” for “176”, “ms) in presence of 1 x 10^-6 M IKr channel blocker Sotalol” for “ms)”; assay type: functional, Cavia porcellus

SMILES: CCCOCCOC(=O)C1=C(C)NC=C([N+](=O)[O-])C1c1ccccc1OC(F)F (configuration not stated)
- Time [1]: 41.4 ms
- Time [2]: 234.5 ms
- Time [3]: 238.5 ms
- Time [4]: 133 ms
- Time [5]: 196 ms
- Activity [6]: 120%
- Time [7]: 61 ms
- Time [8]: 205.8 ms
- Time [9]: 247 ms
- Activity [10]: 190.8%
- Time [11]: 219 ms
- Time [12]: 231 ms
- Time [13]: 260.5 ms
- Time [14]: 142 ms
- Time [15]: 64.3 ms
- Time [16]: 112.7 ms
- Time [17]: 199 ms
- Activity [18]: 26%
- Time [19]: 49 ms
- Time [20]: 59.6 ms
- Time [21]: 229 ms
- Time [22]: 250.8 ms

Source: ChEMBL document CHEMBL2150950, “Effect of 4-aryl-2-methyl-5-nitro-1,4-dihydropyridine-3-carboxylates on the guinea pig papillary muscle and isolated human vena saphena magna that is used for coronary artery bypass grafting” (2011)
